Reference: ChEMBL document CHEMBL1123521, “Isozyme-specific enzyme inhibitors. 10. Adenosine 5'-triphosphate derivatives as substrates or inhibitors of methionine adenosyltransferases of rat normal and hepatoma tissues” (J Med Chem, 1986)

How the values were obtained:
[1] = target: T1, S-adenosylmethionine synthetase (MAT 1 and MAT 2) (Rattus norvegicus, UniProt P13444+P18298); assay: Inhibitory constant against rat methionine adenosyltransferase was reported; format: protein assay
How it was run: (§1)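 MAT-T partly purified from rat Novikoff hepatoma cells grown intraperitoneally in rats: cytosol extract, DEAE-cellulose, stored at -20 °C, diluted 10-fold for use. Assay run in duplicate, 37 °C for 30 min, in 150 mM KCl–15 mM MgCl2–5 mM DTT–50 mM Tris-HCl pH 8.2 with 60 μM [14C]methionine. Inhibitors given as 1:1 Mg complexes at two levels of 1-5 × Ki, with six to eight Mg-ATP levels (0.5-4.0 × KM).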

[2] = target: T2, S-adenosylmethionine synthase isoform type-2 (Rattus norvegicus, UniProt P18298); assay: Inhibitory constant against rat kidney Methionine adenosyltransferase II
T2 sequence (P18298 whole entry, canonical isoform): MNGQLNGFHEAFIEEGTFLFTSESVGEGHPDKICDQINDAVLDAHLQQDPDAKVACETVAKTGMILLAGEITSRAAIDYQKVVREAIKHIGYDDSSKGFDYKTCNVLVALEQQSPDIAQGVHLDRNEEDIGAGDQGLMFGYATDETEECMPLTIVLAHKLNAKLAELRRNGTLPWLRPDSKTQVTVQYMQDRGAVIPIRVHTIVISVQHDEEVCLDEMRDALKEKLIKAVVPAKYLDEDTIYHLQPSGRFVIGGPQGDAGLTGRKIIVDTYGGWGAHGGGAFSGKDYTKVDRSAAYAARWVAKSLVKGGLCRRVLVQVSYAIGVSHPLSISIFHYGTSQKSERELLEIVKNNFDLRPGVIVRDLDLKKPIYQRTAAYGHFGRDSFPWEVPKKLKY
How it was run: (§2)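 MAT-II from rat kidney extract, taken through DEAE chromatography and diluted 10-fold daily. Duplicate 30-min incubations at 37 °C in 150 mM KCl–15 mM MgCl2–5 mM DTT–50 mM Tris-HCl pH 8.2 with 60 μM [14C]methionine. Mg-complexed inhibitor used at two levels (1-5 × Ki) against six to eight Mg-ATP levels (0.5-4.0 × KM). Product counted on phosphocellulose disks.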

[3] = target: T1, S-adenosylmethionine synthetase (MAT 1 and MAT 2); assay: […] rat Methionine adenosyltransferase was reported; format: protein assay; how it was run: as §1
[4] = target: T1, S-adenosylmethionine synthetase (MAT 1 and MAT 2); assay: Competitive inhibition of rat methionine adenosyltransferase, activity expressed as Ki; format: protein assay; how it was run: as §1
[5] = target: T2, S-adenosylmethionine synthase isoform type-2; assay: Inhibitory constant against rat kidney Methionine adenosyltransferase II, activity expressed as Ki; how it was run: as §2
[6] = target: T3, S-adenosylmethionine synthase isoform type-1 (Rattus norvegicus, UniProt P13444); assay: Inhibitory constant against rat liver Methionine adenosyltransferase I, activity expressed as Ki
T3 sequence (P13444 whole entry, canonical isoform): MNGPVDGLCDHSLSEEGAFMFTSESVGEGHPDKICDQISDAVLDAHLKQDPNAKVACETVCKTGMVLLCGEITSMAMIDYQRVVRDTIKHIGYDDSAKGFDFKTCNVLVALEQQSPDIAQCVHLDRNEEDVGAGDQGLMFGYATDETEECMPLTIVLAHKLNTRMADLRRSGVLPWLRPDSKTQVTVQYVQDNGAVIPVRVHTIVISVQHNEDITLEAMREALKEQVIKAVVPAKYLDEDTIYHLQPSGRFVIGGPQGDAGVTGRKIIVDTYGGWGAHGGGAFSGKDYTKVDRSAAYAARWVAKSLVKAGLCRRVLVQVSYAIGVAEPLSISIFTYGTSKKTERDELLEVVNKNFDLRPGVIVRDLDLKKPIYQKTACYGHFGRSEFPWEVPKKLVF
How it was run: (§3)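 Rat liver MAT-I, prepared free of MAT-II and MAT-III and diluted 5-fold. Duplicate assays at 37 °C, 30 min, in 150 mM KCl–7.5 mM MgSO4–2 mM DTT–50 mM HEPES pH 7.5 with 380 μM [14C]methionine. Two inhibitor levels (1:1 Mg complexes, 1-5 × Ki) run against six to eight Mg-ATP levels spanning 0.5-4.0 × KM. Ki taken from kinetic plots.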

[7] = target: T3, S-adenosylmethionine synthase isoform type-1; assay: Inhibitory constant against rat liver Methionine adenosyltransferase I; how it was run: as §3

Structure (SMILES) | Ki [2] [µM] | Ki [4] [µM] | Ki [5] [µM] | Ki [3] [µM] | also measured
Nc1ncnc2c1ncn2[C@@H]1O[C@H](COP(=O)(O)CP(=O)(O)OP(=O)(O)O)[C@@H](O)[C@H]1O [DIPHOSPHOMETHYLPHOSPHONIC ACID ADENOSYL ESTER] | 300 | – | – | 340 | –
CSc1nc2c(N)ncnc2n1[C@@H]1O[C@H](COP(=O)(O)OP(=O)(O)OP(=O)(O)O)[C@@H](O)[C@H]1O | – | – | – | 530 | –
Nc1ncnc2c1ncn2[C@@H]1O[C@H](COP(=O)(O)OP(=O)(O)NP(=O)(O)O)[C@@H](O)[C@H]1O | 5.5 | – | – | 4 | –
Nc1ncnc2c1nc(SCCC(N)C(=O)O)n2C1O[C@H](COP(=O)(O)OP(=O)(O)OP(=O)(O)O)[C@@H](O)[C@H]1O (stereo not given in full) | 520 | – | – | – | Ki [7]: 3300 µM

More lines, main results first:

Ki [2] [µM] | Ki [4] [µM] | Ki [5] [µM] | Structure (SMILES) | Ki [3] [µM] | also measured
530 | – | – | CCCCNc1ncnc2c1ncn2C1O[C@H](COP(=O)(O)OP(=O)(O)OP(=O)(O)O)[C@@H](O)[C@H]1O (stereo not given in full) | – | Ki [1]: 210 µM
600 | – | – | CSc1nc(N)c2ncn([C@@H]3O[C@H](COP(=O)(O)OP(=O)(O)OP(=O)(O)O)[C@@H](O)[C@H]3O)c2n1 | 110 | –
– | 80 | 190 | CC(OP(=O)(O)OP(=O)(O)OP(=O)(O)O)[C@H]1O[C@@H](n2cnc3c(N)ncnc32)[C@H](O)[C@@H]1O (stereo not given in full) | – | Ki [6]: 9 µM
– | 37 | 48 | CCCC(OP(=O)(O)OP(=O)(O)OP(=O)(O)O)[C@H]1O[C@@H](n2cnc3c(N)ncnc32)[C@H](O)[C@@H]1O (stereo not given in full) | – | –
– | 170 | 140 | CO[C@@H]1[C@H](O)[C@@H](COP(=O)(O)OP(=O)(O)OP(=O)(O)O)O[C@H]1n1cnc2c(N)ncnc21 | – | –
– | 180 | 170 | CO[C@H]1[C@@H](O)[C@H](n2cnc3c(N)ncnc32)O[C@@H]1COP(=O)(O)OP(=O)(O)OP(=O)(O)O | – | –
